Screening data from PubChem BioAssay.
Yeast growth inh: yeast BB579 growth reduction in restrictive medium; S. cerevisiae BB579 growth, OD615, 48 h; inhibition, % at 10 µM; hit rate 0.51% among 140,000;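 active means inhibition above a set limit, 3 SD over the mean compound inhibition, cut at about 44% in these data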
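Test system: Saccharomyces cerevisiae DeaD strain BB579, replicative lifespan model yeast | Buffer or medium: Restrictive CSMM-D medium | Doses: One dose, 10 µM compound with 0.25% DMSO | Incubation: 48 h exposure, 30 °C | Detection: Culture absorbance at 615 nm | Control set: Amphotericin B at 10 µg/mL as positive control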
Yeast lifespan up: extends the lifespan of yeast; S. cerevisiae growth with nicotinamide, OD615; deaD strain in restrictive glucose medium; inhibition of the nicotinamide effect, % at 10 µM; hit rate 0.68% among 130,000;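 active means inhibition above a set limit, placed 3 SD over the median of all compounds, cut at about 26% in these data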
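Test system: DeaD-strain S. cerevisiae / Buffer or medium: restrictive glucose medium / Also added: nicotinamide 1.5 mM / Doses: one concentration, 10 µM, DMSO 0.25% / Schedule: 48 h at 30 °C / Signal: OD615 measurement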
RAM network inh: blocks the yeast RAM network; AID 868; inhibition, % at 50 µM; S. cerevisiae dse1pr::URA3 reporter, 5-FOA growth OD615, 2 d; analog-sensitive cbk1-as2 kinase mutant strain; hit rate 1.8% among 190,000;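 active means inhibition above a set limit, 3 SD over mean compound inhibition, cut at about 8.4% in these data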;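 further: inhibition rescues growth on 5-FOA so higher OD means more RAM inhibition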
Measles CPE: protection of cells from measles virus | Measles virus-infected cells, CPE protection, absorbance | protection (pct of control), % at 4 µM | hit rate 1.5% among 140,000 | AID 841; in the data active means protection mostly above about 24%, no sharp cut-off; inactive means mostly below about 26%
Numbers stand for hits. Most compounds without a hit are left out; they make up all but 3.8% or so of the library.

For COc1ccccc1-c1cc(C(=O)Nc2ccccc2SC)no1 the results were Yeast growth inh inactive, Yeast lifespan up inactive, RAM network inh 9.0 and Measles CPE inactive.
`O=S(=O)(NCCOc1ccccc1)c1ccc2ccccc2c1` gave Yeast growth inh inactive, Yeast lifespan up inactive, RAM network inh inactive and Measles CPE inactive.
O=[N+]([O-])c1ccc(Sc2nc3ccccc3o2)c([N+](=O)[O-])c1 was read as Yeast growth inh 99, Yeast lifespan up inactive, RAM network inh inactive and Measles CPE inactive.
Screening COc1cc(C(=O)NC(=S)NNC(=O)c2cnccn2)cc(OC)c1OC returned Yeast growth inh 88.1, Yeast lifespan up inactive, RAM network inh inactive and Measles CPE inactive.
COc1ccc(OC)c(-c2csc(N(C)C(=O)Cc3ccccc3)n2)c1 was read as RAM network inh 9.8.
COC(=O)c1ccc(Sc2ccc(C)cc2)c(N)c1 was read as Yeast growth inh inactive, Yeast lifespan up inactive, RAM network inh inactive and Measles CPE inactive.
For Cc1ccc(SCCNC(=S)Nc2ccccc2)cc1 the results were Yeast growth inh inactive, Yeast lifespan up inactive, RAM network inh inactive and Measles CPE inactive.
`COc1cccc(CNC(=O)CCC2CCCN(C(=O)C3CCOCC3)C2)c1` (stereo not drawn) gave RAM network inh inactive.
`CCCCN(CCCC)c1nc2ccccc2nc1NS(=O)(=O)c1ccc(NC(C)=O)cc1` gave Yeast growth inh inactive, Yeast lifespan up inactive, RAM network inh inactive and Measles CPE inactive.
For O=C(NC(=S)NNC(=O)c1ccccc1O)c1ccco1 the results were Yeast growth inh inactive, Yeast lifespan up 82.4, RAM network inh inactive and Measles CPE inactive.
COc1cccc(C2CC(C(F)(F)F)n3nc(C(=O)Nc4c(C)n(C)n(-c5ccccc5)c4=O)cc3N2)c1 (stereo not drawn) was read as RAM network inh inactive.
`CC(C)Oc1ccc2ccccc2c1C=O` gave Yeast growth inh inactive, Yeast lifespan up inactive, RAM network inh inactive and Measles CPE 24.
Screening CCOC(=O)N1CCN(C(=O)Cn2nc(C)c3sc4ccccc4c3c2=O)CC1 returned Yeast growth inh 45, Yeast lifespan up inactive, RAM network inh inactive and Measles CPE inactive.
`O=C1Nc2ccc(NS(=O)(=O)c3cccs3)c3cccc1c23` gave Yeast growth inh inactive, Yeast lifespan up inactive, RAM network inh inactive and Measles CPE 44.
Screening O=C(COc1ccc2c(c1)OCO2)Nc1ccccc1C(F)(F)F returned RAM network inh inactive.
For OC1(CNCc2cn[nH]c2-c2cc3ccccc3o2)CCCCC1 the results were RAM network inh inactive.
O=C(O)Cc1ccc(C(=O)c2ccc(Cl)cc2Cl)s1 was read as RAM network inh inactive.
O=C(O)c1cccc(N/N=C/c2cc(Br)cc(Br)c2O)c1 was read as Yeast growth inh inactive, Yeast lifespan up inactive, RAM network inh inactive and Measles CPE inactive.
C=COCCNC(=S)N1CCOCCOCCN(C(=S)NCCOC=C)CCOCCOCC1 was read as RAM network inh inactive.
COc1cccc(CNC(=O)Nc2cccs2)c1 was read as Yeast growth inh inactive, Yeast lifespan up inactive, RAM network inh inactive and Measles CPE 44.
For Cc1ccccc1C(=O)NNC(=O)c1ccc(Br)cc1 the results were RAM network inh inactive.
For Cc1ccc(C(=O)c2c[nH]c(C(=O)NCc3cccnc3)c2)cc1 the results were Yeast growth inh inactive, Yeast lifespan up inactive, RAM network inh inactive and Measles CPE 28.
COc1ccc(NC(=O)COc2ccc(/C=N/O)cc2OC)cc1 was read as RAM network inh inactive.
For O=C(NC(CCl)c1ccccc1)c1ccc(Cl)cc1 (stereo not drawn) the results were RAM network inh inactive.
For CC1CCC2C(=O)N(c3cccc(OS(=O)(=O)c4ccccc4)c3)C(=O)C2C1 (stereo not drawn) the results were Yeast growth inh inactive, Yeast lifespan up inactive, RAM network inh 9.4 and Measles CPE inactive.
For COc1ccc2c(Cl)c(-c3nnc4n3CCCCC4)sc2c1 the results were Yeast growth inh inactive, Yeast lifespan up inactive, RAM network inh inactive and Measles CPE 43.
CCOC(=O)c1cnn(-c2nc(-c3ccccc3)cs2)c1C(F)(F)F was read as Yeast growth inh inactive, Yeast lifespan up inactive, RAM network inh 10.2 and Measles CPE inactive.
For O=C(CSc1nc2cc(Cl)ccc2c(=O)n1Cc1ccco1)Nc1ccc(S(=O)(=O)N2CCOCC2)cc1 the results were Yeast growth inh inactive, Yeast lifespan up inactive, RAM network inh 9.1 and Measles CPE inactive.
Screening C=CCOC(=O)/C(=C\c1ccc(OC)cc1)NC(=O)c1ccco1 returned Yeast growth inh inactive, Yeast lifespan up inactive, RAM network inh inactive and Measles CPE inactive.
`CC(C)(C)c1ccc(-c2cn(-c3ccc(Br)cc3)c3[n+]2CCCS3)cc1` gave RAM network inh inactive.
For COc1ccc(-c2c(C)n([O-])c3c([n+]2=O)CCCC3)cc1OC the results were RAM network inh inactive.
Screening CCSc1nnc(NC(=O)C(C)Sc2nc3ccccc3[nH]2)s1 (stereo not drawn) returned Yeast growth inh inactive, Yeast lifespan up inactive, RAM network inh inactive and Measles CPE inactive.
CNS(=O)(=O)c1cc(N(C)S(=O)(=O)c2ccc(C)cc2)c(C)cc1C was read as RAM network inh 10.1.
CCOC(=O)Cn1nc(C)n(-c2ccc(F)cc2)c1=O was read as RAM network inh inactive.
CC(C)(C)n1nnnc1C(c1ccc(C(F)(F)F)cc1)N(Cc1ccccc1)Cc1ccco1 (stereo not drawn) was read as Yeast growth inh inactive, Yeast lifespan up inactive, RAM network inh 11 and Measles CPE inactive.
For COc1cccc(-c2nnc(SCC(N)=O)n2-c2ccc(Cl)cc2)c1 the results were Yeast growth inh inactive, Yeast lifespan up inactive, RAM network inh inactive and Measles CPE 57.
`CCc1ccc(-c2csc(NC(=O)C3CCCO3)c2C(=O)OC(C)C)cc1` (stereo not drawn) gave Yeast growth inh inactive, Yeast lifespan up inactive, RAM network inh 10 and Measles CPE inactive.
Screening O=C(O)c1ccccc1NS(=O)(=O)c1ccc2c3c(cccc13)C(=O)N2 returned Yeast growth inh inactive, Yeast lifespan up inactive, RAM network inh inactive and Measles CPE inactive.
`CCC(C)(C)NC(=O)CN(C(=O)c1csnn1)c1ccccc1-c1ccccc1` gave RAM network inh inactive.
`O=S(=O)(Nc1ccc(-n2cccc2)cc1)c1ccc(Cl)cc1Cl` gave Yeast growth inh 74.3, Yeast lifespan up inactive, RAM network inh inactive and Measles CPE inactive.
`CC(=O)Nc1ccc(/C=N/OCC(=O)Nc2ccc(C)cc2)cc1` gave Yeast growth inh inactive, Yeast lifespan up inactive, RAM network inh inactive and Measles CPE 37.7.
